Reference: ChEMBL document CHEMBL3244215, “Fluorinated pyrimidine nucleosides. 3. Synthesis and antitumor activity of a series of 5'-deoxy-5-fluoropyrimidine nucleosides” (J Med Chem, 1979)
The source made the active and inactive calls. The rule behind the calls is not given here.

Assays:
Sarcoma-180 [1] = assay: Antitumor activity against mouse Sarcoma 180 cells allografted in CD1 mouse at 100 mg/kg, ip qd administered shortly post implantation continued for 8 days relative to vehicle-treated control; assay type: functional, organism-based; set-up: dose 100 mg/kg
Summary of the method: (§1)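 Compounds dissolved or suspended in H2O, given ip as 1.0 mL shortly after tumor implantation, then daily to eight doses in total. Mice killed 8 days after implantation; tumors excised and weighed. Mean tumor weight of treated mice (T) compared with that of H2O-treated controls (C), expressed as C/T index.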

Sarcoma-180 [2] = assay: Antitumor activity against mouse Sarcoma 180 cells allografted in CD1 mouse at 200 mg/kg, ip qd administered shortly post implantation continued for 8 days relative to vehicle-treated control; assay type: functional, organism-based; set-up: dose 200 mg/kg; summary of the method: as §1
Sarcoma-180 [3] = assay: Antitumor activity against mouse Sarcoma 180 cells allografted in CD1 mouse at 50 mg/kg, ip qd administered shortly post implantation continued for 8 days relative to vehicle-treated control; assay type: functional, organism-based; set-up: dose 50 mg/kg; summary of the method: as §1
Sarcoma-180 [4] = assay: Antitumor activity against mouse Sarcoma 180 cells allografted in CD1 mouse at 12.5 mg/kg, ip qd administered shortly post implantation continued for 8 days relative to vehicle-treated control; assay type: functional, organism-based; set-up: dose 12.5 mg/kg; summary of the method: as §1
Sarcoma-180 [5] = assay: Antitumor activity against mouse Sarcoma 180 cells allografted in CD1 mouse at 25 mg/kg, ip qd administered shortly post implantation continued for 8 days relative to vehicle-treated control; assay type: functional, organism-based; set-up: dose 25 mg/kg; summary of the method: as §1
Sarcoma-180 [6] = assay: Antitumor activity against mouse Sarcoma 180 cells allografted in CD1 mouse at 20 mg/kg, ip qd administered shortly post implantation continued for 8 days relative to vehicle-treated control; assay type: functional, organism-based; set-up: dose 20 mg/kg; summary of the method: as §1
Sarcoma-180 [7] = assay: Antitumor activity against mouse Sarcoma 180 cells allografted in CD1 mouse at 40 mg/kg, ip qd administered shortly post implantation continued for 8 days relative to vehicle-treated control; assay type: functional, organism-based; set-up: dose 40 mg/kg; summary of the method: as §1
Mus musculus [8] = assay: Toxicity in mouse in po dosed CD1 mouse assessed as leukopenia administered once daily starting shortly post implantation continued for 8 days relative to vehicle-treated control; assay type: organism-based; settings: in vivo, 192 h
Mus musculus [9] = assay: Toxicity in mouse in po dosed CD1 mouse assessed as change in body weight administered once daily starting shortly post implantation continued for 8 days relative to vehicle-treated control; assay type: organism-based; settings: in vivo, 192 h
Sarcoma-180 [10] = assay: Antitumor activity against mouse Sarcoma 180 cells allografted in CD1 mouse at 3.12 to 800 mg/kg, ip qd administered shortly post implantation for 8 days relative to vehicle-treated control; assay type: functional, organism-based

| Compound | Activity (Sarcoma-180 [1]) | Activity (Sarcoma-180 [2]) | further results |
| --- | --- | --- | --- |
| C[C@H]1O[C@@H](n2cc(F)c(N)nc2=O)[C@H](O)[C@@H]1O | Active | Active | Activity (Sarcoma-180 [3]): Active; Activity (Sarcoma-180 [4]): inactive; Activity (Sarcoma-180 [5]): Active |
| C[C@H]1O[C@@H](n2ccc(N)nc2=O)[C@H](O)[C@@H]1O |  | inactive |  |
| C[C@H]1O[C@@H](n2cc(F)c(N)nc2=O)[C@H]2O[C@H]21 |  | inactive |  |
| C[C@H]1O[C@@H](n2cc(F)c(=O)[nH]c2=O)[C@@H]2OC(C)(C)O[C@@H]21 |  | inactive |  |
| C[C@H]1O[C@@H]2[C@@H](Oc3nc(=O)c(F)cn32)[C@@H]1O |  | inactive |  |
| C[C@H]1O[C@@H](n2cc(F)c(=O)[nH]c2=O)[C@@H](O)[C@H]1O | inactive |  |  |
| C[C@@H]1O[C@@H](n2cc(F)c(=O)[nH]c2=O)[C@H](O)[C@@H]1O | inactive |  |  |
| C=C1O[C@@H](n2cc(F)c(=O)[nH]c2=O)[C@H](O)[C@@H]1O | inactive |  |  |
| C[C@H]1O[C@@H](n2cc(F)c(=O)[nH]c2=O)[C@@H](O)[C@@H]1O | inactive |  |  |
| C[C@H]1O[C@@H]2[C@@H](Oc3nc(N)c(F)c[n+]32)[C@@H]1O | Active | Active | Activity (Sarcoma-180 [6]): inactive; Activity (Sarcoma-180 [7]): Active |
| C[C@H]1O[C@@H](n2cc(F)c(=O)[nH]c2=O)[C@H](O)[C@@H]1O [DOXIFLURIDINE] | Active | Active | Activity (Mus musculus [8]): Toxic; Activity (Mus musculus [9]): Toxic; Activity (Sarcoma-180 [3]): Active; Activity (Sarcoma-180 [4]): inactive; Activity (Sarcoma-180 [10]): Active; Activity (Sarcoma-180 [5]): Active |
| C[C@H]1O[C@@H](n2cc(F)c(N)nc2=O)[C@@H](O)[C@@H]1O | inactive |  |  |
| C[C@H]1O[C@@H](n2ccc(=O)[nH]c2=O)[C@H](O)[C@@H]1O |  | inactive |  |
| O=c1[nH]c(=O)n([C@H]2C[C@H](O)[C@@H](CO)O2)cc1F [FLOXURIDINE] |  |  | Activity (Mus musculus [8]): Toxic; Activity (Mus musculus [9]): Toxic |
